Test results taken from ChEMBL document CHEMBL2010783, “Do plant cyclotides have potential as immunosuppressant peptides?” (J Nat Prod, 2012).
The source made the active and inactive calls. No cut-off for these calls is given here.

How the values were obtained:
Format in all cases: functional, cell-based
[1] = system: PBMC; test: Induction of apoptosis in human activated PBMC assessed as necrosis at 14 uM by annexinV/propidium iodide staining-based flow cytometric analysis
In short: (§1)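 Donor PBMC (10^5) were activated with anti-CD3/CD28 mAbs for 72 h with test agent, medium or controls (camptothecin 30 μg/mL; Triton X-100 0.5%). Readouts were subG1 DNA content by flow cytometry, and annexin V-FITC then propidium iodide staining by flow cytometry. Gates: viable annexin−/PI−; apoptotic annexin+/PI− or +/+; necrotic annexin−/PI+. Three independent experiments, mean ± SEM.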

[2] = system: PBMC; test: Antiproliferative activity against activated human PBMC assessed as decrease in cell division after 72 hrs by flow cytometric analysis
In short: (§2)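 PBMC from healthy adult donors, isolated on a density gradient and cultured in RPMI 1640 with 10% heat-inactivated FCS at 37 °C and 5% CO2. 10^5 cells were stimulated with anti-CD3 (OKT3) and anti-CD28 mAbs for 72 h with test agent or medium. Cells were labelled with CFSE (5 μM, 10 min, 37 °C) and cell division was read by flow cytometry. Three or four independent experiments, mean ± SEM.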

[3] = system: PBMC; test: Induction of apoptosis in human activated PBMC at 1.8 to 14 uM by annexinV/propidium iodide staining-based flow cytometric analysis; in short: as §1
[4] = system: PBMC; test: Antiproliferative activity against activated human PBMC assessed as decrease in cell division at 1.6 uM after 72 hrs by flow cytometric analysis; in short: as §2
[5] = system: PBMC; test: Induction of apoptosis in human activated PBMC assessed as internucleosomal DNA fragmentation at 1.6 uM by annexinV/propidium iodide staining-based flow cytometric analysis; in short: as §1
[6] = system: PBMC; test: Induction of apoptosis in human activated PBMC assessed as necrotic cells at 1.6 uM by annexinV/propidium iodide staining-based flow cytometric analysis; in short: as §1
[7] = system: PBMC; test: Antiproliferative activity against activated human PBMC assessed as decrease in cell division at 30 ug/ml after 72 hrs by flow cytometric analysis; in short: as §2
[8] = system: PBMC; test: Induction of apoptosis in human activated PBMC at 30 ug/ml by annexinV/propidium iodide staining-based flow cytometric analysis; in short: as §1
[9] = system: PBMC; test: Induction of apoptosis in human activated PBMC assessed as necrosis at 30 ug/ml by annexinV/propidium iodide staining-based flow cytometric analysis; in short: as §1

Question: For `CC(C)C[C@@H]1NC(=O)CNC(=O)[C@H](CC(N)=O)NC(=O)[C@H](CCCNC(=N)N)NC(=O)[C@H]([C@@H](C)O)NC(=O)[C@H](CS)NC(=O)[C@H](C(C)C)NC(=O)[C@@H]2CCCN2C(=O)[C@H](CCC(=O)O)NC(=O)[C@H](CO)NC(=O)[C@H](CS)NC(=O)[C@H]([C@@H](C)O)NC(=O)[C@H](CS)NC(=O)CNC(=O)[C@@H]2CCCN2C(=O)[C@H]([C@@H](C)O)NC(=O)[C@H](CC(N)=O)NC(=O)[C@H](CS)NC(=O)[C@H]([C@@H](C)O)NC(=O)CNC(=O)CNC(=O)[C@H](C(C)C)NC(=O)[C@H](CS)NC(=O)[C@H]([C@@H](C)O)NC(=O)[C@H](CCC(=O)O)NC(=O)CNC(=O)[C@H](CS)NC(=O)[C@H](C(C)C)NC(=O)[C@@H]2CCCN2C1=O`, which Activity [1] is on record?
Answer: inactive

Question: What about the Activity [2] of the same compound?
Answer: Dose-dependent effect

Question: What about the Activity [3] of the same compound?
Answer: inactive

Question: `CC(C)C[C@@H]1NC(=O)CNC(=O)[C@H](CC(N)=O)NC(=O)[C@H](CCCNC(=N)N)NC(=O)[C@H]([C@@H](C)O)NC(=O)[C@@H]2CSSC[C@@H]3NC(=O)[C@H]([C@@H](C)O)NC(=O)CNC(=O)CNC(=O)[C@H](C(C)C)NC(=O)[C@@H]4CSSC[C@H](NC(=O)[C@H]([C@@H](C)O)NC(=O)[C@H](CSSC[C@H](NC(=O)[C@H](C(C)C)NC(=O)[C@@H]5CCCN5C1=O)C(=O)NCC(=O)N[C@@H](CCC(=O)O)C(=O)N[C@@H]([C@@H](C)O)C(=O)N4)NC(=O)CNC(=O)[C@@H]1CCCN1C(=O)[C@H]([C@@H](C)O)NC(=O)[C@H](CC(N)=O)NC3=O)C(=O)N[C@@H](CO)C(=O)N[C@@H](Cc1c[nH]c3ccccc13)C(=O)N1CCC[C@H]1C(=O)N[C@@H](C(C)C)C(=O)N2` [KALATA B1] was tested. Which IC50 [2] did it give?
Answer: 3.9 µM

Question: What does the source list for `CC[C@H](C)[C@H](NC(=O)CN)C(=O)NCC(=O)N[C@@H](C)C(=O)N[C@H](C(=O)N[C@@H](CC(C)C)C(=O)N[C@@H](CCCCN)C(=O)N[C@H](C(=O)N[C@@H](CC(C)C)C(=O)N[C@H](C(=O)N[C@H](C(=O)NCC(=O)N[C@@H](CC(C)C)C(=O)N1CCC[C@H]1C(=O)N[C@@H](C)C(=O)N[C@@H](CC(C)C)C(=O)N[C@H](C(=O)N[C@@H](CO)C(=O)N[C@@H](Cc1c[nH]c2ccccc12)C(=O)N[C@H](C(=O)N[C@@H](CCCCN)C(=O)N[C@@H](CCCNC(=N)N)C(=O)N[C@@H](CCCCN)C(=O)N[C@@H](CCCNC(=N)N)C(=O)N[C@@H](CCC(N)=O)C(=O)N[C@@H](CCC(N)=O)C(N)=O)[C@@H](C)CC)[C@@H](C)CC)[C@@H](C)O)[C@@H](C)O)C(C)C)C(C)C`?
Answer: Activity [4]: Active; Activity [5]: Active; Activity [6]: Active

Question: `CC[C@@]1(O)C(=O)OCc2c1cc1n(c2=O)Cc2cc3ccccc3nc2-1` was tested. Which Activity [7] did it give?
Answer: Active

Question: And the Activity [8]?
Answer: Active

Question: And the Activity [9]?
Answer: Active
